Where a chain is given by its changes, count along the chain named.
Experiments:
Details in all cases: stereoisomer not certain
[1] = test system: T1, OR5T2 S4G
T1 sequence (whole entry): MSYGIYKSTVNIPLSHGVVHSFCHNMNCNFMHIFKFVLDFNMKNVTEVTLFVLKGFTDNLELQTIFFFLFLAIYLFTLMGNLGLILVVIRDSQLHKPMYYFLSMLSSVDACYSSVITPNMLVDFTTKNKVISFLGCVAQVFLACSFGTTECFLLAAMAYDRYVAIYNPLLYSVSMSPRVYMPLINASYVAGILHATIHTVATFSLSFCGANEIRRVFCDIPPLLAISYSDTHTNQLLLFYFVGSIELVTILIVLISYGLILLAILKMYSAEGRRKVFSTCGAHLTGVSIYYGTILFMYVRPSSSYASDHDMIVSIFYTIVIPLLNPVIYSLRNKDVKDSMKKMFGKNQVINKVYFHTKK
Summary of the method: (§1)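 Transient luciferase assays in mammalian cell lines were common, though methods varied by source. The values come from published papers and their supplementary material, with extra details from the original authors when needed. Responsive refers to a measured signal the original authors judged statistically different from baseline, and non-responsive (inactive) to the remainder.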

[2] = biological target: T2, OR5T3 (Homo sapiens) (UniProt Q8NGG3)
T2 sequence (whole entry): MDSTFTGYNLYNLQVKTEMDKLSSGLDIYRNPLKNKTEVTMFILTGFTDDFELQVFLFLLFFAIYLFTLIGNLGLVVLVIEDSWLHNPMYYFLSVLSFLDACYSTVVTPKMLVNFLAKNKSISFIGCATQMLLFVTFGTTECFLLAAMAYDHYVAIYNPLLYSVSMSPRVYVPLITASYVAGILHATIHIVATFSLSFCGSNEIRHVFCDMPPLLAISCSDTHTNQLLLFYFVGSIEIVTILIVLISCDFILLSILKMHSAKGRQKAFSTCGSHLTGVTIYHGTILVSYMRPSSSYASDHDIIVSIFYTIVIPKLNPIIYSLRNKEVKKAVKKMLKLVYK
Summary of the method: as §1

[3] = biological target: T3, OR5V1 (Homo sapiens) (UniProt Q9UGF6)
T3 sequence (whole entry): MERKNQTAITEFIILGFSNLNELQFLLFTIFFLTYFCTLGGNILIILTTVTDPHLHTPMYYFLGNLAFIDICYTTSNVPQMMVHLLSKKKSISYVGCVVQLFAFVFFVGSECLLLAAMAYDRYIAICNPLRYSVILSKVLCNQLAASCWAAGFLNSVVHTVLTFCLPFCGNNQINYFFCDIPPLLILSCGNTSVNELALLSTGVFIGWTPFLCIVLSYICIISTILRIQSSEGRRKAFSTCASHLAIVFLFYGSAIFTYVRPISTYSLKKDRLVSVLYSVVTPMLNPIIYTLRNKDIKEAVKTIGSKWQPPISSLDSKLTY
Summary of the method: as §1

[4] = biological target: T4, OR5W2 (Homo sapiens) (UniProt Q8NH69)
T4 sequence (whole entry): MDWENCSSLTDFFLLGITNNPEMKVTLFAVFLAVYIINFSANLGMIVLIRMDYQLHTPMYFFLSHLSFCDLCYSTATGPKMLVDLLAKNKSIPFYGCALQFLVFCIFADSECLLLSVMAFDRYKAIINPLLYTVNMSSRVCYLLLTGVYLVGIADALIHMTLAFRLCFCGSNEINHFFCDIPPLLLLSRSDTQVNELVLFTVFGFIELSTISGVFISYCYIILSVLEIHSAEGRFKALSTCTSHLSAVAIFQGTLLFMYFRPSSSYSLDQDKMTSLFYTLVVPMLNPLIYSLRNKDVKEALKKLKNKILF
Summary of the method: as §1

[5] = test system: T5, OR5W2 R189C
T5 sequence (whole entry): T4 sequence (whole entry) with R189C
Summary of the method: as §1

[6] = biological target: T6, OR6A2 (Homo sapiens) (UniProt O95222)
T6 sequence (whole entry): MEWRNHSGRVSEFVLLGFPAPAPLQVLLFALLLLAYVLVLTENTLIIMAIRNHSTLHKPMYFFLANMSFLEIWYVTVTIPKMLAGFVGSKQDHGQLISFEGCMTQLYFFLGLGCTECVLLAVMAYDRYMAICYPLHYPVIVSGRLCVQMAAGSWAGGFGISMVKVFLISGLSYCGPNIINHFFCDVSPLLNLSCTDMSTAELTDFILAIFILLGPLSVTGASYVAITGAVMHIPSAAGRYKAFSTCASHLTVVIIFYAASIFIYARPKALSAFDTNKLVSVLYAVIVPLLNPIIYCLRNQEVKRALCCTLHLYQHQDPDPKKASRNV
Summary of the method: as §1

[7] = test system: T7, OR6A2 I50V
T7 sequence (whole entry): T6 sequence (whole entry) with I50V
Summary of the method: as §1

[8] = biological target: T8, OR6B1 (Homo sapiens) (UniProt O95007)
T8 sequence (whole entry): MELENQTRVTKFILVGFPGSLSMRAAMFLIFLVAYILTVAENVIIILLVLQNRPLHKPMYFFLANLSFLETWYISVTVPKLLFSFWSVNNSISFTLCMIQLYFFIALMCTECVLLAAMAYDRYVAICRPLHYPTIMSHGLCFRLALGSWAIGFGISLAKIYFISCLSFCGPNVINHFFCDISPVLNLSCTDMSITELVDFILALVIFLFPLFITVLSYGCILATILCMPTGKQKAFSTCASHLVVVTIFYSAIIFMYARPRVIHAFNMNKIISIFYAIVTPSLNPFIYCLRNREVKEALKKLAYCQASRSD
Summary of the method: as §1

[9] = biological target: T9, OR6B2 (Homo sapiens) (UniProt Q6IFH4)
T9 sequence (whole entry): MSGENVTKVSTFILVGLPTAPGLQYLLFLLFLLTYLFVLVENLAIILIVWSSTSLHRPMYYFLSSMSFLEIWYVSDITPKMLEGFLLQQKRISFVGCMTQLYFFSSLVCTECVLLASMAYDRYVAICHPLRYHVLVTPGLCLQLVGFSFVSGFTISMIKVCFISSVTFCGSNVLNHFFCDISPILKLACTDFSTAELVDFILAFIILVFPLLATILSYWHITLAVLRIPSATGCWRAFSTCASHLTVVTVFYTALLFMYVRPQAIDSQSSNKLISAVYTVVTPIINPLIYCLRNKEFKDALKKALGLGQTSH
Summary of the method: as §1

[10] = test system: T10, OR6B2 R122C C179R
T10 sequence (whole entry): T9 sequence (whole entry) with R122C, C179R
Summary of the method: as §1

[11] = biological target: T11, OR6B3 (Homo sapiens) (UniProt Q8NGW1)
T11 sequence (whole entry): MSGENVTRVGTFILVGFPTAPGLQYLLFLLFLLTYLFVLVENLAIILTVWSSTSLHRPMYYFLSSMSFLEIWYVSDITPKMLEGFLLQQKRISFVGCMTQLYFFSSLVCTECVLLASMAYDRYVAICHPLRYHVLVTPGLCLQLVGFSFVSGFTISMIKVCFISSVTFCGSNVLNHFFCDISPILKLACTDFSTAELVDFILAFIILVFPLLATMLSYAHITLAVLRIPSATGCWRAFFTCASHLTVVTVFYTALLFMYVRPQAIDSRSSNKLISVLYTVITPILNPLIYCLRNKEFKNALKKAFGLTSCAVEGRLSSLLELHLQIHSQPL
Summary of the method: as §1

[12] = test system: T12, OR6B3 T48I R131C
T12 sequence (whole entry): T11 sequence (whole entry) with T48I, R131C
Summary of the method: as §1

[13] = biological target: T13, OR6C1 (Homo sapiens) (UniProt Q96RD1)
T13 sequence (whole entry): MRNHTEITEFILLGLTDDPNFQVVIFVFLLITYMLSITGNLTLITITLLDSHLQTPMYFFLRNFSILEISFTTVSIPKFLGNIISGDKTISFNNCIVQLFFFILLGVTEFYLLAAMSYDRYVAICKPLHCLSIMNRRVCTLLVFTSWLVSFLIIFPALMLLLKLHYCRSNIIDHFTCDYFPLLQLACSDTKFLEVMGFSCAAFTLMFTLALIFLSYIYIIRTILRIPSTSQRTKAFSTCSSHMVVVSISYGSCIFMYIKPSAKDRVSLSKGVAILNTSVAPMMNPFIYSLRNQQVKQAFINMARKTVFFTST
Summary of the method: as §1

[14] = test system: T14, OR6C1 C130Y H165D V246I
T14 sequence (whole entry): T13 sequence (whole entry) with C130Y, H165D, V246I
Summary of the method: as §1

[15] = biological target: T15, OR6C2 (Homo sapiens) (UniProt Q9NZP2)
T15 sequence (whole entry): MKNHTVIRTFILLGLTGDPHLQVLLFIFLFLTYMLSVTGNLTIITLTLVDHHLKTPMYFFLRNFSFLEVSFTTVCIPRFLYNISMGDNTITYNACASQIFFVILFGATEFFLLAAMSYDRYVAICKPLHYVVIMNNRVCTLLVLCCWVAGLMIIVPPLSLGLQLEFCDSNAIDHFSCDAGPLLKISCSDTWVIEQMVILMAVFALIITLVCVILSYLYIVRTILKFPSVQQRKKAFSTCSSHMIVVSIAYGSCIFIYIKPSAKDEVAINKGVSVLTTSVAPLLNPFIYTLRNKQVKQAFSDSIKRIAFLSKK
Summary of the method: as §1

[16] = biological target: T16, OR6C3 (Homo sapiens) (UniProt Q9NZP0)
T16 sequence (whole entry): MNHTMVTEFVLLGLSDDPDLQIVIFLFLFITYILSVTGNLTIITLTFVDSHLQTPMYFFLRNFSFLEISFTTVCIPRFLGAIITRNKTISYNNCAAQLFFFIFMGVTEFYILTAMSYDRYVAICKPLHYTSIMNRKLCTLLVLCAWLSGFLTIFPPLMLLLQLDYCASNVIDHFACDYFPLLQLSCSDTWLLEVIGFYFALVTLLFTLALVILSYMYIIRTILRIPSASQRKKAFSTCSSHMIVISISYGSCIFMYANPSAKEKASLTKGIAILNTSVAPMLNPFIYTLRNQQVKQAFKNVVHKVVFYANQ
Summary of the method: as §1

[17] = biological target: T17, OR6C4 (Homo sapiens) (UniProt Q8NGE1)
T17 sequence (whole entry): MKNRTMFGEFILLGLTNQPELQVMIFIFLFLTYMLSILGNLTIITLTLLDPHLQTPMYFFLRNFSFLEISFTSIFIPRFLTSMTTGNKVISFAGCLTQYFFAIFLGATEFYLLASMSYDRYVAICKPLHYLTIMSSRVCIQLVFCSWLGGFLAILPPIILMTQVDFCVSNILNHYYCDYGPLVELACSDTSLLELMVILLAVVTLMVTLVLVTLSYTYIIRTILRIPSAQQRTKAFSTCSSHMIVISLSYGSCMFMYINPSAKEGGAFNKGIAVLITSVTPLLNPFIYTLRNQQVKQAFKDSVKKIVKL
Summary of the method: as §1

[18] = test system: T18, OR6C4
T18 sequence (whole entry): T17 sequence (whole entry) with I37V
Summary of the method: as §1

[19] = biological target: T19, OR6C6 (Homo sapiens) (UniProt A6NF89)
T19 sequence (whole entry): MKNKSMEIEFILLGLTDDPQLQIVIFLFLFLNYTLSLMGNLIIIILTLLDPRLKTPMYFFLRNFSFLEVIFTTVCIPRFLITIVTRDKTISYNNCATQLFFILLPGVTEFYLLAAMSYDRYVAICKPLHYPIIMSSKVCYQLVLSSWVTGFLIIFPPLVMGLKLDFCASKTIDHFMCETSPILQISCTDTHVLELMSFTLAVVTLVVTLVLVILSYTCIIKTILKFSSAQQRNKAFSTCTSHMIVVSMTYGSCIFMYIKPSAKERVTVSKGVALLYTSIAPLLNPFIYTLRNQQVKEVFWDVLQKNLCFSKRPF
Summary of the method: as §1

[20] = test system: T20, OR6C6 M6I
T20 sequence (whole entry): T19 sequence (whole entry) with M6I
Summary of the method: as §1

Measured: odorant receptor agonist call;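 also: active if original authors judged signal statistically different from baseline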

CC1=NC(C)C(C)S1 (centres undefined)
inactive: all assays above

CC1=C(O)C(=O)OC1C (centres undefined)
inactive: all assays above

CC(=O)c1c(C)c([N+](=O)[O-])c(C(C)(C)C)c([N+](=O)[O-])c1C
not listed: [1] | [5] | [7] | [10] | [12] | [14] | [18] | [20]
inactive: all other assays above

Cc1cnc(C)c(C)n1
inactive: all assays above

CC(CO)CS (centres undefined)
not listed: [1] | [5] | [7] | [10] | [12] | [14] | [18] | [20]
inactive: all other assays above

CCC1OC(C)=C(O)C1=O (centres undefined)
inactive: all assays above

CCC1OC(=O)C(O)=C1C (centres undefined)
inactive: all assays above

Reference: the M2OR odorant receptor database
